Laboratory results reported in ChEMBL document CHEMBL1155588, “Use of COMPARE analysis to discover functional analogues of bleomycin” (J Nat Prod, 2000).
Active and inactive are the calls of the source. The calls are words filed in the database; no cut-off is given here.

Key:
[1] = Induction of supercoiled pSP64 plasmid DNA cleavage assessed as increase in nicked form 2 at 500 nM by agarose gel electrophoresis in presence of Cu2+
How it was run: (§1)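 Cell-free cleavage of supercoiled, covalently closed circular pSP64 plasmid DNA, with or without Cu2+. Reactions ran 1 h at 37 °C and were stopped with bromophenol blue in 30% glycerol. Products were resolved on 1% agarose containing 0.7 µg/mL ethidium bromide in Tris-borate-EDTA at 130 V for 3 h and viewed under UV. Forms I, II (nicked) and III (linear) were scored.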

[2] = Induction of supercoiled pSP64 plasmid DNA cleavage assessed as increase in linear duplex form 3 at 10 uM by agarose gel electrophoresis; how it was run: as §1
[3] = Induction of pSP64 plasmid DNA relaxation by agarose gel electrophoresis in presence of Cu2+; how it was run: as §1
[4] = Induction of supercoiled pSP64 plasmid DNA cleavage assessed as increase in nicked form 2 at 1 uM by agarose gel electrophoresis; how it was run: as §1
[5] = Induction of supercoiled pSP64 plasmid DNA cleavage assessed as increase in nicked form 2 at 0.25 uM by agarose gel electrophoresis in presence of Cu2+; how it was run: as §1
[6] = Induction of supercoiled pSP64 plasmid DNA cleavage assessed as increase in linear duplex form 3 by agarose gel electrophoresis; how it was run: as §1
[7] = Induction of supercoiled pSP64 plasmid DNA cleavage assessed as increase in nicked form 2 at 2.5 uM by agarose gel electrophoresis in presence of Cu2+; how it was run: as §1
[8] = Induction of supercoiled pSP64 plasmid DNA cleavage assessed as increase in nicked form 2 at 10 uM by agarose gel electrophoresis; how it was run: as §1

| SMILES | Activity [1] | Activity [2] | Activity [3] | Activity [4] | Activity [5] | Activity [6] | Activity [7] | Activity [8] |
| --- | --- | --- | --- | --- | --- | --- | --- | --- |
| Oc1cc(O)c2c(c1)O[C@@H](c1ccc(O)c(O)c1)[C@@H](O)C2 | > 50% | Active | Dose-dependent effect | – | – | – | – | – |
| Oc1cc(O)c2c(c1)O[C@H](c1ccc(O)c(O)c1)[C@@H](O)C2 | > 50% | Active | Dose-dependent effect | – | – | – | – | – |
| COc1cc([C@@H]2OC[C@@H]3[C@H]2CO[C@H]3c2cc(OC)c(O)c(OC)c2)cc(OC)c1O | – | – | Dose-dependent effect | > 50% | Active | inactive | – | – |
| COc1cc(C=O)cc(OC)c1O | – | – | Dose-dependent effect | – | – | inactive | Active | > 50% |
